The text below walks through data of ChEMBL document CHEMBL1127034, “Synthesis, antiproliferative, and antiviral activity of 4-amino-1-(beta-D-ribofuranosyl)pyrrolo[2,3-d]pyridazin-7(6H)-one and related derivatives” (J Med Chem, 1993).

In one assay the test system is Human alphaherpesvirus 1. Put plainly: Tested for antiviral activity against Herpes simplex virus type-1 using enzyme immunoassay.
Assay [1] relates to L1210. Put plainly: Tested for in vitro cell growth inhibition of L1210 cells. The class given is functional, cell-based. Conditions: Mus musculus; call rule not given here. The essentials: (§1)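 L1210 cell number counted at 0, 48 and 96 h across a range of concentrations. Growth rate is the slope of semilog cell number vs time as percent of control (ratio of control to treated doubling time); the 48-96 h rate is used if growth slowed. IC50 halves growth rate. Top concentration 100 μM.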

In assay [2] the test system is NCI-H417. Put plainly: Tested for in vitro cell growth inhibition of NCI-N417 cells; No significant effect. The format is functional, cell-based, Homo sapiens.
Assay [3] relates to Human betaherpesvirus 5. Put plainly: Tested for antiviral activity against human cytomegalovirus by plaque assay. The format is functional, organism-based. The essentials:
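Towne strain HCMV (plaque-purified P0) on HFF monolayers. Inoculum about 50 PFU in 0.2 mL; compounds dissolved in the overlay medium. IC50 from linear regression of percent inhibition vs log concentration. Ganciclovir positive control; assay sets rejected if it deviated >1.5 SD from its mean response.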

A further assay concerns HFF. Put plainly: Tested for cytotoxicity in human foreskin fibroblasts at time of HCMV plaque enumeration. The format is functional, cell-based. A digest of the protocol:
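HFF cells (MEM/Earle's, 10% fetal bovine serum), uninfected cells within HCMV plaque-reduction wells. Drug cytopathology scored visually at 30-fold magnification on a 0-4+ scale on the day of staining for plaque enumeration. IC50 from regression against log concentration.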

Assay [4] in a line: Tested for in vitro cell growth inhibition of NCI-H146 cells; No significant effect. The class given is functional, cell-based, Homo sapiens.
The species entered for assay [5] is Homo sapiens. Put plainly: Tested for in vitro cell growth inhibition of H.Ep. 2 cells; No significant effect. The format is functional, cell-based. The essentials: (§2)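 H.Ep.2 cells grown in MEM/Earle's with 15% heat-inactivated calf serum, 5% CO2. 2000 cells/well plated in 5% calf serum; compound added 1 day later. […] Top concentration 100 μM.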
In assay [6] the test system is Calu-1. Description: Tested for in vitro cell growth inhibition of CALU-1 cells; No significant effect. The format is functional, cell-based, Homo sapiens. A digest of the protocol:
(§3)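 Adherent tumor lines in RPMI 1640 + 5% fetal bovine serum (UMSCC-10A: MEM-5). Cells/well: UMSCC-10A, CALU-1, NCI-H1437 and HT-29 2000; NCI-H460 1000; DLD-1 1000; SW-620 7500. Compound added 1 day after plating. Sulforhodamine B readout on day 5 (NCI-H460 and SW-620: day 4). IC50 halves growth rate vs control. Top concentration 100 μM.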

Assay [7] has as its system NCI-H460. Description: Tested for in vitro cell growth inhibition of NCI-H460. The format is functional, cell-based. Conditions: Homo sapiens. The essentials: as §3
Assay [8] relates to Calu-1. Put plainly: Tested for in vitro cell growth inhibition of CALU-1 cells. The conditions noted are these: Homo sapiens. The format is functional, cell-based. A digest of the protocol:
as §3

For assay [9], the system named is Human betaherpesvirus 5. Description: Tested for antiviral activity against human cytomegalovirus by yield reduction assay. The class given is functional.
The species named for assay [10] is Homo sapiens. Description: Tested for in vitro cell growth inhibition of H.Ep. 2 cells. Conditions: HEp-2. The class given is functional, cell-based. A digest of the protocol: as §2
Assay [11] is described as follows: Tested for in vitro cell growth inhibition of NCI-H1437. The format is functional. Conditions: Homo sapiens. A digest of the protocol:
as §3

Assay [12] in a line: Tested for in vitro cell growth inhibition of […] cells. The format is functional, cell-based. Conditions: Homo sapiens. The essentials: as §3
Assay [13] in a line: Tested for the inhibition of KB cell growth. The class given is functional, cell-based. Conditions: Homo sapiens. A digest of the protocol:
(§4)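 KB cells (MEM/Hank's, 5% fetal bovine serum). Growth measured spectrophotometrically after crystal violet staining 2 days after drug treatment. IC50 from linear regression of percent inhibition vs log concentration.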

For assay [14], the system named is L1210. Put plainly: Tested for in vitro cell growth inhibition of L1210 cells; No significant effect. The format is functional, cell-based, Mus musculus. A digest of the protocol:
as §1

For assay [15], the species on record is Homo sapiens. Put plainly: Tested for in vitro cell growth inhibition of H. Ep. 2 cells; No significant effect. The class given is functional, cell-based. The essentials: as §2
A short description of assay [16]: Tested for in vitro cell growth inhibition of NCI-H146 cells. The format is functional, cell-based. Conditions: Homo sapiens.
The test system of assay [17] is NCI-H460. Description: Tested for in vitro cell growth inhibition of NCI-H460 cells. The format is functional, cell-based. The conditions noted are these: Homo sapiens. The essentials:
as §3

The subject of a further assay is SW-620. Description: Tested for in vitro cell growth inhibition of SW-620 cells. The format is functional, cell-based. Conditions: Homo sapiens. A digest of the protocol: as §3
A further assay relates to DLD-1. Description: Tested for in vitro cell growth inhibition of DLD-1 cells. The format is functional, cell-based. The conditions noted are these: Homo sapiens. The essentials:
as §3

The test system of the next assay is HT-29. Put plainly: Tested for in vitro cell growth inhibition of HT-29 cells. The class given is functional, cell-based. Conditions: Homo sapiens. A digest of the protocol:
as §3

A short description of assay [18]: Tested for in vitro cell growth inhibition of NCI-H1437 cells. The format is functional, cell-based. The conditions noted are these: Homo sapiens. A digest of the protocol: as §3
Assay [19] in a line: Tested for in vitro cell growth inhibition of UMSCC-10A cells. The format is functional, cell-based. Conditions: Homo sapiens. The essentials: as §3
Assay [20] concerns NCI-H417. Description: Tested for in vitro cell growth inhibition of NCI-N417 cells. The format is functional, cell-based. The conditions noted are these: Homo sapiens.
The nature of assay [21]: Tested for the inhibition against KB cell growth. Conditions: Homo sapiens. The format is functional, cell-based. A digest of the protocol:
as §4

Turning to `Nc1nnc(O)c2c1ccn2[C@@H]1O[C@H](CO)[C@@H](O)[C@H]1O`, the IC50 was 90 µM with Human alphaherpesvirus 1; 74 µM with L1210 [1]; “Not Active” in the assay on NCI-H417 [2]; > 100 µM in the assay with Human betaherpesvirus 5 [3]; > 100 µM in the assay on HFF; “Not Active” in assay [4]. For the same compound, the half-inhibitory concentration (IC50) result in the assay filed under Homo sapiens [5] and in the assay on Calu-1 [6] was “Not Active” in each case.
`Nc1n[nH]c(=O)c2c1c(Br)cn2[C@@H]1O[C@H](CO)[C@@H](O)[C@H]1O`: the half-inhibitory concentration (IC50) in the assay with Human alphaherpesvirus 1 is 2 µM; in the assay with L1210 [1], 0.1 µM; in the assay on Human betaherpesvirus 5 [3] it was 0.1 µM; with NCI-H460 [7] it was 0.5 µM; with Calu-1 [8], 0.23 µM; in the assay filed under Homo sapiens [10] it was 0.2 µM. The IC50 in the assay with HFF was 2.5 µM; in assay [11] it was 0.5 µM; in assay [12], 1.3 µM; in assay [13], < 1.2 µM. Moreover, the 90% effect level in the assay with Human betaherpesvirus 5 [9] (IC90) was put at 0.04 µM.
As for `O=c1[nH][nH]c(=O)c2c1ccn2[C@@H]1O[C@H](CO)[C@@H](O)[C@H]1O`, the concentration for half-maximal inhibition (IC50) was > 100 µM in the assay on Human alphaherpesvirus 1, > 100 µM in the assay on Human betaherpesvirus 5 [3], > 100 µM in the assay with HFF and “Not Active” with L1210 [14].
As for `Nc1nncc2c1ccn2C1O[C@H](CO)[C@@H](O)[C@H]1O` (stereo partly specified), the 50% inhibitory concentration (IC50) in the assay with Human alphaherpesvirus 1 is > 100 µM; in the assay with Human betaherpesvirus 5 [3], > 100 µM; in the assay with HFF it was > 100 µM; in the assay listed under Homo sapiens [15] it was “Not Active”; in the assay with L1210 [14] it was “Not Active”.
As to `Nc1nnc(O)c2c1c(I)cn2C1O[C@H](CO)[C@@H](O)[C@H]1O` (stereo partly specified), the IC50 in the assay with Human alphaherpesvirus 1 was 4.5 µM; in the assay with L1210 [1] it was 0.08 µM; in assay [16], 0.42 µM; with Human betaherpesvirus 5 [3], 0.4 µM; with NCI-H460 [17], 0.2 µM; with SW-620, 0.23 µM. The IC50 with Calu-1 [8] was determined as 0.07 µM; in the assay listed under Homo sapiens [10], 0.076 µM; in the assay on DLD-1, 0.07 µM; with HFF, 1 µM; in the assay with HT-29 it was 0.5 µM; in assay [18], 0.13 µM. In addition, the IC50 in assay [19] was 2.5 µM; in the assay with NCI-H417 [20], 0.28 µM; in assay [13], 1.2 µM. This compound also had an IC90 in the assay on Human betaherpesvirus 5 [9] of 0.02 µM.
On to `Nc1nncc2c1c(Br)cn2C1O[C@H](CO)[C@@H](O)[C@H]1O` (stereo partly specified), for which the IC50 is 121 µM in the assay with Human betaherpesvirus 5 [3]; 11 µM in the assay on NCI-H460 [17]; 11 µM in the assay with Calu-1 [8]; 100 µM in the assay on HFF; 12 µM in [13]. The compound also showed a concentration for an effect of 90% (IC90) in the assay with Human betaherpesvirus 5 [9] of 1.4 µM.
`Nc1nnc(O)c2c1c(Cl)cn2C1O[C@H](CO)[C@@H](O)[C@H]1O` (stereo partly specified): the concentration for half-maximal inhibition (IC50) in the assay with Human alphaherpesvirus 1 came out at 6.8 µM; in the assay with L1210 [1], 0.23 µM; with Human betaherpesvirus 5 [3], 0.2 µM; in the assay on HFF, 2.1 µM; in [13] it was 6.1 µM. Further, in the assay with Human betaherpesvirus 5 [9], it took 0.7 µM to reach the 90% level (IC90).
`Nc1ncnc2c1c(Br)cn2[C@@H]1O[C@H](CO)[C@@H](O)[C@H]1O` gave an IC90 in the assay on Human betaherpesvirus 5 [9] of 3.5 µM. Moreover, the IC50 is 1.2 µM in the assay on HFF and 3 µM in assay [13].
As to `Nc1nc2c(ncn2COC(CO)CO)c(=O)[nH]1` [GANCICLOVIR], the IC50 with Human alphaherpesvirus 1 is 3.5 µM; with Human betaherpesvirus 5 [3], 7.7 µM; in the assay with HFF, > 100 µM; in assay [13], > 100 µM. In the assay on Human betaherpesvirus 5 [9], this compound gave an IC90 of 1.8 µM.
For `Nc1ncnc2c1ccn2[C@@H]1O[C@H](CO)[C@@H](O)[C@H]1O` [TUBERCIDIN], the values for the 50% inhibitory concentration (IC50) (with L1210 [1]; in assay [21]) were 0.043 µM and 1 µM, respectively.

In general, IC50 refers to the concentration needed to halve the response being measured. For orientation: IC90 means the concentration at which the effect reaches the 90% level. Read a low IC90 as greater potency.
